Source: publication PMC6398604 (Journal of medicinal chemistry, 2018)

How the values were obtained:
[1] = Rat biomarker assay: inhibitor concentrations in plasma, brain and CSF; format: in vivo; details: for concentration at 4 h: male, Sprague Dawley, CSF, oral, 10 mg/kg, Free CSF, 4 hours after 10mg/kg oral dose, corrected for non-specific binding to CSF
[2] = cited from earlier work
[3] = cited from earlier work; remark: listed apart in the source
Human MB-COMT = molecular target: T1, Human MB-COMT (Homo sapiens, UniProt P21964); experiment: MTase Glo Methyltransferase assay, MB-COMT; format: biochemical
T1 sequence (P21964 1-271): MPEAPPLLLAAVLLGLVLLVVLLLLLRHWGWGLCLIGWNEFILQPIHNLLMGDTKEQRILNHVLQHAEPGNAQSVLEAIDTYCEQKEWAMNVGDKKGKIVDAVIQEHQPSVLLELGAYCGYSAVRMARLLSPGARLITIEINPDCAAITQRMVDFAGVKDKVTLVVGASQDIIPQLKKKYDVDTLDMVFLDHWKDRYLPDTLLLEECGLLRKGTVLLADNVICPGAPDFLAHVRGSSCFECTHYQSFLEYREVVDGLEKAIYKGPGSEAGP

Rat pharmacokinetics = format: in vivo; details: for clearance: rat, plasma, iv, 1 mg/kg; for rat PK profile (in words): rat PK studies
rat hepatocytes = experiment: Hepatocyte stability; format: in vitro ADME
[4] = Mouse Blood-Brain Barrier; format: in vivo; details: 10 mg/kg ip, mice
Procedure, shortened: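 Male C57BL/6J mice (8 weeks) were habituated and handled before dosing. Test compound was suspended in 0.1% Tween80, 0.1% silicone antifoam and 1% methylcellulose in water, then given once ip at 10 mg/kg (10 mL/kg). At 5, 15 or 60 min, mice under isoflurane gave cardiac blood (Li-heparin) and were PBS-perfused. Plasma was spun 2000 rpm, 4°C, 15 min. Brain was homogenised in 4x (w/v) PBS pH 7.4 for total levels.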

P-glycoprotein = P-glycoprotein (Homo sapiens, UniProt P08183); experiment: P-gp efflux ratio in P-glycoprotein expressing MDCK cells; format: in vitro ADME
[5] = Non-specific binding to CSF by equilibrium dialysis; format: in vitro ADME; details: pooled rat CSF, 2 μM testing concentration
[6] = tested on: dopamine metabolites HVA and DOPAC in rat CSF (COMT); experiment: Rat biomarker assay: HVA and DOPAC in CSF; format: in vivo; details: 4 hours after 10 mpk oral
P-gp = P-gp (Homo sapiens, UniProt P08183); experiment: Transporter susceptibility and inhibitory activity, P-gp; format: in vitro ADME; details: data not shown
BCRP = molecular target: T2, BCRP (Homo sapiens, UniProt Q9UNQ0); experiment: Transporter susceptibility and inhibitory activity, BCRP; format: in vitro ADME; details: data not shown
T2 sequence (Q9UNQ0 1-655): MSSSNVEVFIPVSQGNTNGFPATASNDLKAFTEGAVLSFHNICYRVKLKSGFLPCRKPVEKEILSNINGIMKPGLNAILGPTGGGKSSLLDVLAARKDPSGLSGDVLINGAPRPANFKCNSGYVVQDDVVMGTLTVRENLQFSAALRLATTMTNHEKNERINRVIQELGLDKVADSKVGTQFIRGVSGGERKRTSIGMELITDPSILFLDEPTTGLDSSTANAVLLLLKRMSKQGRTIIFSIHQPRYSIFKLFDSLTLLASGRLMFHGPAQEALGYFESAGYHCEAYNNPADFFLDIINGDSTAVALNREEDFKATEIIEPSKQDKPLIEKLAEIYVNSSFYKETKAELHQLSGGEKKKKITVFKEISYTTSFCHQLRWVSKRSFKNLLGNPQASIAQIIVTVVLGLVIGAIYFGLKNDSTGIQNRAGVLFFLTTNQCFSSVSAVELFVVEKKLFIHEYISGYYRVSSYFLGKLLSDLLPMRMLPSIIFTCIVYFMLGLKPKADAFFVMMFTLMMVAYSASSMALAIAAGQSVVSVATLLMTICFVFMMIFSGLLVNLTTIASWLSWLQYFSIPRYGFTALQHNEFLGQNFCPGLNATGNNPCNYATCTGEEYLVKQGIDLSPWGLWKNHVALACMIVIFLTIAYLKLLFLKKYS

MRP2 = MRP2 (Homo sapiens, UniProt Q92887); experiment: Transporter susceptibility and inhibitory activity, MRP2; format: in vitro ADME; details: data not shown
Chain of MRP2 (Q92887 whole entry, species assumed): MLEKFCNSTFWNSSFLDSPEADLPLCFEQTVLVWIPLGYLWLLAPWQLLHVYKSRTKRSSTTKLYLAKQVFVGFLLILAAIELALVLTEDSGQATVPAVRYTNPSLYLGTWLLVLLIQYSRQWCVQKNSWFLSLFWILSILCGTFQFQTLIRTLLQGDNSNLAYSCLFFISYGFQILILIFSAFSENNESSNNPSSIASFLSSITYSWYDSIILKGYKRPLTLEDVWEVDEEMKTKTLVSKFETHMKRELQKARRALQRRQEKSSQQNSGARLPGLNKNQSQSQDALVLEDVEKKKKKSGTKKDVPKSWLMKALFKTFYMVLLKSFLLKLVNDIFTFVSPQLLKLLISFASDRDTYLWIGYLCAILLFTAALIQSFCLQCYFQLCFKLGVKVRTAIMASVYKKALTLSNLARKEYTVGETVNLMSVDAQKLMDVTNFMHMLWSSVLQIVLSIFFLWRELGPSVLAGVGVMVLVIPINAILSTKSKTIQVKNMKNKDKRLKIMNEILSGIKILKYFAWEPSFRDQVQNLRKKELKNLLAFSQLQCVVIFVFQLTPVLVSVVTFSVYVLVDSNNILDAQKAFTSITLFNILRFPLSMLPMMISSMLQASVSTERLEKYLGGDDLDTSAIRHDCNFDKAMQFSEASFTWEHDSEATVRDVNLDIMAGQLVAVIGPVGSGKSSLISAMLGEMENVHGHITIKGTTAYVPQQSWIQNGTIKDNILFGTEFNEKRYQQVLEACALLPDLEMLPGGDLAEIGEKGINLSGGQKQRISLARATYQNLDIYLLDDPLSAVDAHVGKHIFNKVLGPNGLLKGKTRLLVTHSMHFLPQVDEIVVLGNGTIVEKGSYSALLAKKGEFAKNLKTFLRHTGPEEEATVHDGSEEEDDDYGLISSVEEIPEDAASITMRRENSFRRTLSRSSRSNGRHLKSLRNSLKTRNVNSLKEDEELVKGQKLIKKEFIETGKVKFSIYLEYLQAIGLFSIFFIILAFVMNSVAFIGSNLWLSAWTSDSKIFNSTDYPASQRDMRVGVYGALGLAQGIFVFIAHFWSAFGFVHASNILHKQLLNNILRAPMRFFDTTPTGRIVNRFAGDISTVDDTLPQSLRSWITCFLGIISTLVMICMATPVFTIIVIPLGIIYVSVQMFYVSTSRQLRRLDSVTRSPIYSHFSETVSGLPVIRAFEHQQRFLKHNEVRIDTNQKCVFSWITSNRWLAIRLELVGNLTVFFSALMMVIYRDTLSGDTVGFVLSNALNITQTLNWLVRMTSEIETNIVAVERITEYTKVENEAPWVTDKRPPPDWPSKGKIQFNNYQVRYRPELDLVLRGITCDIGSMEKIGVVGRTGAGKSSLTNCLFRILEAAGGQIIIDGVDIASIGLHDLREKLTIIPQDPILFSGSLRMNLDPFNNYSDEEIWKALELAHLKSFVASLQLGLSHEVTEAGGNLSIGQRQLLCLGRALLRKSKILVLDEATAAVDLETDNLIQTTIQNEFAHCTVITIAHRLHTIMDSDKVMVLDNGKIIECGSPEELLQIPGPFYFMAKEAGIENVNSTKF

Chain of P-glycoprotein (P08183 whole entry): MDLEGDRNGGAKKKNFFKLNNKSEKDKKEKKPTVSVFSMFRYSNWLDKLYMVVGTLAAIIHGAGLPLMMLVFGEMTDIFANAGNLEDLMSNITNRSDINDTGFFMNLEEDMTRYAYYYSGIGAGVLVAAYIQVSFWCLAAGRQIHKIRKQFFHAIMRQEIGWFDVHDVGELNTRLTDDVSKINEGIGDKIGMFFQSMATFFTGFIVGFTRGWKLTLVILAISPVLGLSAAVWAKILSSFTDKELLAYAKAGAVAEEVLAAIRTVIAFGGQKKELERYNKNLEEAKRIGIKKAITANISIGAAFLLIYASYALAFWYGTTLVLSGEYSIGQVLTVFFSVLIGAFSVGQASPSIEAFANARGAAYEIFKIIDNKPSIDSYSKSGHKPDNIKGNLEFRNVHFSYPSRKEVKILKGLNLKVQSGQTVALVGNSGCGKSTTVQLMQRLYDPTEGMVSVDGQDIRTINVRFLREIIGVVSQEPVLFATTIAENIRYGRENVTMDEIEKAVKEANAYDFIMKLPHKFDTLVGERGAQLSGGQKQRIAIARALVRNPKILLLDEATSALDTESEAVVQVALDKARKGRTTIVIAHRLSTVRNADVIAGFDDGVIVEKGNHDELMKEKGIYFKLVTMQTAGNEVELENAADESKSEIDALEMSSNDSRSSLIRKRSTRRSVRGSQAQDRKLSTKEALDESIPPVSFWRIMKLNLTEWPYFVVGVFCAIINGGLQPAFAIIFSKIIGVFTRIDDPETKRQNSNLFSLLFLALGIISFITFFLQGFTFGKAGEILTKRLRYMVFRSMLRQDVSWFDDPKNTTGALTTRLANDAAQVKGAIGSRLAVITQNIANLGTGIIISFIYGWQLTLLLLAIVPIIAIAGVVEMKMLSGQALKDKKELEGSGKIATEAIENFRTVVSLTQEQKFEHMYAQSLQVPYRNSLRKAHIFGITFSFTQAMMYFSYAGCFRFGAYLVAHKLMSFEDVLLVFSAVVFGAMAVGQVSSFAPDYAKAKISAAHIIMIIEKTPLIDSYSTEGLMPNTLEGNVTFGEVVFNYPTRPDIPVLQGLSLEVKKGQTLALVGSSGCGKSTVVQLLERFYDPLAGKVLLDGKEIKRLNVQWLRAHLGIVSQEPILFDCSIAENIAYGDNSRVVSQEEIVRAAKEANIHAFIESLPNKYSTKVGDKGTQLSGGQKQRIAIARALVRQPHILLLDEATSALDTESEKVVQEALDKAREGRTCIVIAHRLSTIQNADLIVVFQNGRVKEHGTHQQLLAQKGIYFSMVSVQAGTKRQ
Chain of P-gp (P08183 whole entry): as above

Cc1ccc(C(=O)c2cc(O)c(O)c([N+](=O)[O-])c2)cc1 [Compound 1, tolcapone, reference compound]
CSF ([1]; 4 hours after 15mpk ip): BLQ | Free Brain ([1]; 4 hours after 15mpk ip): BLQ | brain penetration (in words) [2]: low but measurable levels in the brain | hepatic toxicity (in words) [3]: associated with hepatic toxicity

CCN(CC)C(=O)/C(C#N)=C/c1cc(O)c(O)c([N+](=O)[O-])c1 [Compound 2, entacapone]
brain penetration (in words) [2]: negligible brain penetration

Cc1c(Cl)c(C)[n+]([O-])c(Cl)c1-c1noc(-c2cc(O)c(O)c([N+](=O)[O-])c2)n1 [Compound 3, opicapone]
brain penetration (in words) [2]: negligible brain penetration

Oc1cccc2cccnc12 [Compound 4, 8-hydroxyquinoline, reference compound]
MB-COMT inhibition / potency (in words) (Human MB-COMT): abolished MB-COMT inhibition

O=S(=O)(c1ccc(O)c2ncccc12)C1CCCC1 [Compound 11, 5-(Cyclopentylsulfonyl)quinoline-8-ol]
clearance (Rat pharmacokinetics): 26 mL/min/kg

O=S(=O)(c1ccc(O)c2ncccc12)N1CCCC1 [Compound 12, 5-(Pyrrolidin-1-ylsulfonyl)quinoline-8-ol]
Hepatocyte Stability (Rat) (rat hepatocytes): 177 μL/min/10^6 cells | metabolic stability / clearance in rat hepatocytes (in words) (rat hepatocytes): Poor metabolic stability

O=S(=O)(c1ccc(O)c2ncccc12)N1CCC(c2ccc(F)cc2)C1 (centres unmarked) [Compound 13, 5-((3-(4-Fluorophenyl)pyrrolidin-1-yl)sulfonyl)quinoline-8-ol]
metabolic stability / clearance in rat hepatocytes (in words) (rat hepatocytes): Poor metabolic stability

COc1ccc(S(=O)(=O)N2CCCC2)c2cccnc12 [Compound 14, 8-Methoxy-5-(pyrrolidin-1-yulsulfonyl)quinoline]
MB-COMT inhibition / potency (in words) (Human MB-COMT): no appreciable inhibition of MB-COMT

CCS(=O)(=O)c1ccc(O)c2ncccc12 [Compound 15, 5-(Ethylsulfonyl)quinoline-8-ol]
Hepatocyte Stability (Rat) (rat hepatocytes): 39 μL/min/10^6 cells | metabolic stability / clearance in rat hepatocytes (in words) (rat hepatocytes): high hepatocyte clearance | overall exposure in mouse (in words) [4]: low overall exposure

O=S(=O)(c1ccc(O)c2ncccc12)N1CCCC1Cc1ccccc1 (centres unmarked) [Compound 16, 5-((2-Benzylpyrrolidin-1-yl)sulfonyl)quinoline-8-ol]
Hepatocyte Stability (Rat) (rat hepatocytes): 228 μL/min/10^6 cells | metabolic stability / clearance in rat hepatocytes (in words) (rat hepatocytes): high hepatocyte clearance | overall exposure in mouse (in words) [4]: low overall exposure

O=S(=O)(c1ccc(C(F)(F)F)cc1)c1ccc(O)c2ncccc12 [Compound 17, 5-((4-(Trifluoromethyl)phenyl)sulfonyl)quinolin-8-ol]
Hepatocyte Stability (Rat) (rat hepatocytes): 46 μL/min/10^6 cells | metabolic stability / clearance in rat hepatocytes (in words) (rat hepatocytes): high hepatocyte clearance

O=S(=O)(c1ccc(C(F)(F)F)cc1)c1cc(F)c(O)c2ncccc12 [Compound 18, 7-Fluoro-5-((4-(trifluoromethyl)phenyl)sulfonyl)quinolin-8-ol]
Hepatocyte Stability (Rat) (rat hepatocytes): 12 μL/min/10^6 cells | clearance (Rat pharmacokinetics): 13 mL/min/kg

O=S(=O)(c1ccc(F)cc1)c1cc(Cl)c(O)c2ncccc12 [Compound 19, 7-Chloro-5-((4-fluorophenyl)sulfonyl)quinolin-8-ol]
Hepatocyte Stability (Rat) (rat hepatocytes): 4 μL/min/10^6 cells | rat PK profile (in words) (Rat pharmacokinetics): very low clearance and long half-life | clearance (Rat pharmacokinetics): 0.31 mL/min/kg

O=S(=O)(c1ccc(F)cc1)c1cc(F)c(O)c2ncccc12 [Compound 20, 7-Fluoro-5-((4-fluorophenyl)sulfonyl)quinolin-8-ol]
Hepatocyte Stability (Rat) (rat hepatocytes): 15 μL/min/10^6 cells | clearance (Rat pharmacokinetics): 12 mL/min/kg | P-gp substrate (in words) (P-glycoprotein): not substrates for the transporter | concentration at 4 h [1]: 59 nM | Non-specific binding to CSF (bound) [5]: 51–57%

Cc1ccc(S(=O)(=O)c2cc(F)c(O)c3ncccc23)cc1 [Compound 21, 7-Fluoro-5-tosylquinolin-8-ol]
Hepatocyte Stability (Rat) (rat hepatocytes): 36 μL/min/10^6 cells | clearance (Rat pharmacokinetics): 27 mL/min/kg

Cc1ccc(S(=O)(=O)c2cc(Cl)c(O)c3ncccc23)cc1 [Compound 22, 7-Chloro-5-tosylquinolin-8-ol]
Hepatocyte Stability (Rat) (rat hepatocytes): 78 μL/min/10^6 cells | clearance (Rat pharmacokinetics): 25 mL/min/kg | P-gp substrate (in words) (P-glycoprotein): not substrates for the transporter

Cc1ccc(S(=O)(=O)c2cc(Br)c(O)c3ncccc23)cc1 [Compound 23, 7-Bromo-5-tosylquinolin-8-ol]
MB-COMT inhibition / potency (in words) (Human MB-COMT): reduced MB-COMT potency

O=S(=O)(c1cc(F)c(O)c2ncccc12)C1CCCC1 [Compound 25, 5-(Cyclopentylsulfonyl)-7-fluoroquinolin-8-ol]
Hepatocyte Stability (Rat) (rat hepatocytes): 19 μL/min/10^6 cells | rat PK profile (in words) (Rat pharmacokinetics): good pharmacokinetics | clearance (Rat pharmacokinetics): 0.62 mL/min/kg | concentration at 4 h [1]: 139 nM | HVA decrease, significance versus vehicle (in words) [6]: statistically significant difference | Non-specific binding to CSF (bound) [5]: 51–57%

O=S(=O)(c1cc(Cl)c(O)c2ncccc12)C1CCCC1 [Compound 26, 7-Chloro-5-(cyclopentylsulfonyl)quinolin-8-ol]
Hepatocyte Stability (Rat) (rat hepatocytes): 18 μL/min/10^6 cells | rat PK profile (in words) (Rat pharmacokinetics): very low clearance and long half-life

O=S(=O)(c1cc(F)c(O)c2ncccc12)N1CCCC1 [Compound 28, 7-Fluoro-5-(pyrrolidin-1-ylsulfonyl)quinolin-8-ol]
Hepatocyte Stability (Rat) (rat hepatocytes): 21 μL/min/10^6 cells | rat PK profile (in words) (Rat pharmacokinetics): good pharmacokinetics | clearance (Rat pharmacokinetics): 11 mL/min/kg | concentration at 4 h [1]: 77 nM | HVA decrease, significance versus vehicle (in words) [6]: statistically significant difference | Non-specific binding to CSF (bound) [5]: 51–57% | substrate or inhibitor of P-gp (in words) (P-gp): not found to be a substrate or an inhibitor | substrate or inhibitor of BCRP (in words) (BCRP): not found to be a substrate or an inhibitor | substrate or inhibitor of MRP2 (in words) (MRP2): not found to be a substrate or an inhibitor

O=S(=O)(c1cc(Cl)c(O)c2ncccc12)N1CCCC1 [Compound 29, 7-Chloro-5-(pyrrolidin-1-ylsulfonyl)quinolin-8-ol]
Hepatocyte Stability (Rat) (rat hepatocytes): 14 μL/min/10^6 cells | rat PK profile (in words) (Rat pharmacokinetics): very low clearance and long half-life | clearance (Rat pharmacokinetics): 1 mL/min/kg

Cc1cc(S(=O)(=O)N2CCCC2)c2cccnc2c1O [Compound 30, 7-Methyl-5-(pyrrolidin-1-ylsulfonyl)quinolin-8-ol]
MB-COMT inhibition / potency (in words) (Human MB-COMT): tolerated | Hepatocyte Stability (Rat) (rat hepatocytes): 103 μL/min/10^6 cells | metabolic stability / clearance in rat hepatocytes (in words) (rat hepatocytes): no impact on clearance
